Values after ≈ are worked out from the molar mass of the structure shown. Active and inactive are the calls of the source.
Tests used:
HeLa [1] = assay: Cytotoxicity against human HeLa cells at 125 uM after 4 hrs by ATPLite assay; assay type: cell-based
Procedure, shortened: (§1)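 HeLa cells in 96-well format, read with an ATPLite reagent-based viability assay. Cell–compound contact lasted 4 hr or 24 hr, and viability was expressed relative to untreated controls.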

Yersinia pestis [2] = assay: Ratio of IC50 for Yersinia pestis KIM6-2082.1+ in PMHD medium supplemented with 100 uM FeCl3 to IC50 for Yersinia pestis KIM6-2082.1+ in Fe-deficient PMHD medium; assay type: functional
HeLa [3] = assay: Cytotoxicity against human HeLa cells at 125 uM after 24 hrs by ATPLite assay relative to control; assay type: cell-based; procedure, shortened: as §1
Yersinia pestis [4] = assay: Bactericidal activity against Yersinia pestis KIM6-2082.1+ in PMHD medium at 2 times MIC after 3 days by colony counting; assay type: functional, organism-based
HeLa [5] = assay: Cytotoxicity against human HeLa cells at 16 uM after 24 hrs by ATPLite assay; assay type: cell-based; procedure, shortened: as §1
Yersinia pestis [6] = assay: Antimicrobial activity against Yersinia pestis KIM6-2082.1+ in PMHD medium after 26 hrs by spectrophotometric analysis; assay type: functional, organism-based
Yersinia pestis [7] = assay: Ratio of MIC90 for Yersinia pestis KIM6-2082.1+ in PMHD medium supplemented with 100 uM FeCl3 to IC50 for Yersinia pestis KIM6-2082.1+ in Fe-deficient PMHD medium; assay type: functional
[8] = test system: Mycobacterium tuberculosis; assay: Bactericidal activity against Mycobacterium tuberculosis H37Rv in GASTD medium at 2 times MIC after 30 days by colony counting; assay type: functional, organism-based
Procedure, shortened: (§2)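 Duplicate GASTD cultures were treated and incubated as in the growth assay (37 °C, 10 days), then serial 10-fold dilutions were plated on Middlebrook 7H11. Colonies were counted after 30 days at 37 °C and reported as CFU/mL. Bactericidal was defined as >99% killing relative to inoculum.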

Yersinia pestis [9] = assay: Antimicrobial activity against Yersinia pestis KIM6-2082.1+ in PMHD medium supplemented with 100 uM FeCl3 after 26 hrs by spectrophotometric analysis; assay type: functional, organism-based
[10] = test system: Mycobacterium tuberculosis; assay: Ratio of IC50 for Mycobacterium tuberculosis H37Rv in GASTD medium supplemented with 100 uM FeCl3 to IC50 for Mycobacterium tuberculosis H37Rv in Fe-deficient GASTD medium; assay type: functional
Procedure, shortened: (§3)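 Virulent H37Rv, twofold microdilution in iron-limiting GASTD or GASTD plus 100 μM FeCl3, started at OD600 0.001 from deferrated stocks. Compounds were added in DMSO (0.5% final) up to 500 μM or the solubility limit. Cultures sat stationary for 10 days at 37 °C, read at OD600. IC50 from sigmoidal fits to triplicates; MIC90 is the lowest concentration giving ≥90% inhibition versus DMSO controls. Ratios are +Fe/GASTD.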

[11] = test system: Mycobacterium tuberculosis; assay: Ratio of MIC90 for Mycobacterium tuberculosis H37Rv in GASTD medium supplemented with 100 uM FeCl3 to MIC90 for Mycobacterium tuberculosis H37Rv in Fe-deficient GASTD medium; assay type: functional; procedure, shortened: as §3
[12] = test system: Mycobacterium tuberculosis; assay: Antimicrobial activity against Mycobacterium tuberculosis H37Rv in GASTD medium supplemented with 100 uM FeCl3 after 10 days by spectrophotometric analysis; assay type: functional, organism-based; details: 240 h; procedure, shortened: as §3
HeLa [13] = assay: Cytotoxicity against human HeLa cells at 21 uM after 24 hrs by ATPLite assay; assay type: cell-based; procedure, shortened: as §1
[14] = test system: Mycobacterium tuberculosis; assay: Antimicrobial activity against Mycobacterium tuberculosis H37Rv in GASTD medium after 10 days by spectrophotometric analysis; assay type: functional, organism-based; details: 240 h; procedure, shortened: as §3
Yersinia pestis [15] = assay: Bactericidal activity against Yersinia pestis KIM6-2082.1+ in PMHD medium at MIC after 3 days by colony counting; assay type: functional, organism-based
HeLa [16] = assay: Cytotoxicity against human HeLa cells at 0.2 uM after 24 hrs by ATPLite assay; assay type: cell-based; procedure, shortened: as §1
Yersinia pestis [17] = assay: Bacteriostatic activity against Yersinia pestis KIM6-2082.1+ in PMHD medium at 2 times MIC after 3 days by colony counting; assay type: functional, organism-based
HeLa [18] = assay: Cytotoxicity against human HeLa cells at 7 uM after 24 hrs by ATPLite assay; assay type: cell-based; procedure, shortened: as §1
HeLa [19] = assay: Cytotoxicity against human HeLa cells at 10 uM after 24 hrs by ATPLite assay; assay type: cell-based; procedure, shortened: as §1
[20] = test system: Mycobacterium tuberculosis; assay: Bactericidal activity against Mycobacterium tuberculosis H37Rv in GASTD medium at 4 times MIC after 30 days by colony counting; assay type: functional, organism-based; procedure, shortened: as §2
Yersinia pestis [21] = assay: Bacteriostatic activity against Yersinia pestis KIM6-2082.1+ in PMHD medium at MIC after 3 days by colony counting; assay type: functional, organism-based

SMILES	Ratio IC50 (Yersinia pestis [2])	Activity (Yersinia pestis [4])	IC50 (Yersinia pestis [6]) [µM]	MIC90 (Yersinia pestis [6]) [µM]	Ratio (Yersinia pestis [7])	Activity [8]	IC50 (Yersinia pestis [9]) [µM]	MIC90 (Yersinia pestis [9]) [µM]	Ratio IC50 [10]	Ratio [11]	IC50 [12] [µM]	MIC90 [12] [µM]	IC50 [14] [µM]	MIC90 [14] [µM]	also measured
N=C(NO)N1N=C(c2ccccc2O)C[C@H]1c1ccc(O)cc1	>13	Active	5	21 (≈ 6.56 µg/mL)	>3	Active	> 63	> 63	0.5	0.2	22	31 (≈ 9.68 µg/mL)	47	125 (≈ 39 µg/mL)	Activity (HeLa [1]): Non-toxic; Activity (HeLa [3]): 70%; Activity (HeLa [5]): Non-toxic; Activity (HeLa [13]): Non-toxic
N=C(N)N1N=C(c2ccccc2O)C[C@H]1c1ccccc1O	>9	–	7	42 (≈ 12.4 µg/mL)	>1	Active	> 63	> 63	1	1	23	66 (≈ 19.6 µg/mL)	44	66 (≈ 19.6 µg/mL)	Activity (Yersinia pestis [15]): Active
O=C(NO)N1CCN(C(=S)N/N=C/c2ccccc2O)CC1	>100	–	0.04	0.2 (≈ 0.0647 µg/mL)	>20	–	> 4	> 4	–	–	> 8	> 8	20	> 31	Activity (HeLa [16]): Non-toxic; Activity (Yersinia pestis [17]): Active
CSC(=S)N/N=C(\C)c1ccccc1O	>3	Active	61	116 (≈ 27.9 µg/mL)	2	Active	156	233 (≈ 56 µg/mL)	1	1	4	9 (≈ 2.16 µg/mL)	4	10 (≈ 2.4 µg/mL)	Activity (HeLa [18]): Non-toxic; Activity (HeLa [19]): Non-toxic
CSC(=S)N/N=C/c1ccccc1O	>15	–	4	15 (≈ 3.39 µg/mL)	>4	–	> 59	> 59	1	1	2	6 (≈ 1.36 µg/mL)	3	7 (≈ 1.58 µg/mL)	Activity (HeLa [18]): Non-toxic; Activity (HeLa [19]): Non-toxic; Activity [20]: Active; Activity (Yersinia pestis [17]): Active
N=C(NO)N1N=C(c2ccccc2O)C[C@H]1c1ccccc1O	>4	Active	4	16 (≈ 5 µg/mL)	>1	Active	> 16	> 16	1	>1	32	> 125	37	125 (≈ 39 µg/mL)	Activity (HeLa [5]): Non-toxic; Activity (HeLa [13]): Non-toxic
CSC(=S)N/N=C/c1ccc(O)cc1	>2	–	137	388 (≈ 87.8 µg/mL)	–	Active	> 233	> 233	1	1	33	59 (≈ 13.4 µg/mL)	31	59 (≈ 13.4 µg/mL)	Activity (Yersinia pestis [21]): Active

From ChEMBL document CHEMBL1914393, “Chemical scaffolds with structural similarities to siderophores of nonribosomal peptide-polyketide origin as novel antimicrobials against Mycobacterium tuberculosis and Yersinia pestis” (Bioorg Med Chem Lett, 2011)
